In ChEMBL document CHEMBL1131143, “Predictive models for GABAA/benzodiazepine receptor subtypes: studies of quantitative structure-activity relationships for imidazobenzodiazepines at five recombinant GABAA/benzodiazepine receptor subtypes [alphaxbeta3gamma2 (x = 1-3, 5, and 6)] via comparative molecular field analysis” (J Med Chem, 1998) one finds Ki and Ratio data, which are given here for 17 compounds.

Holding throughout (assay type): protein-complex assay
Assay [1] has as its target GABA-A receptor; alpha-6/beta-3/gamma-2 (Homo sapiens, UniProt P18507+P28472+Q16445). The assay is described as follows: Binding affinity against Gamma-aminobutyric acid A receptor alpha-6-beta-3-gamma-2. The procedure, abridged: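 Cells scraped into PBS, spun at 3000g, resuspended in 10 mM KH₂PO₄/100 mM KCl pH 7.4. Nonspecific binding with 10⁻⁵ M diazepam; 1 h to equilibrium at 4 °C; filtration, ice-cold buffer wash, scintillation counting.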

Assay [2] addresses T1, GABA-A receptor; alpha-5/beta-3/gamma-2 (Homo sapiens, UniProt P18507+P28472+P31644).
T1 sequence (P18507 whole entry): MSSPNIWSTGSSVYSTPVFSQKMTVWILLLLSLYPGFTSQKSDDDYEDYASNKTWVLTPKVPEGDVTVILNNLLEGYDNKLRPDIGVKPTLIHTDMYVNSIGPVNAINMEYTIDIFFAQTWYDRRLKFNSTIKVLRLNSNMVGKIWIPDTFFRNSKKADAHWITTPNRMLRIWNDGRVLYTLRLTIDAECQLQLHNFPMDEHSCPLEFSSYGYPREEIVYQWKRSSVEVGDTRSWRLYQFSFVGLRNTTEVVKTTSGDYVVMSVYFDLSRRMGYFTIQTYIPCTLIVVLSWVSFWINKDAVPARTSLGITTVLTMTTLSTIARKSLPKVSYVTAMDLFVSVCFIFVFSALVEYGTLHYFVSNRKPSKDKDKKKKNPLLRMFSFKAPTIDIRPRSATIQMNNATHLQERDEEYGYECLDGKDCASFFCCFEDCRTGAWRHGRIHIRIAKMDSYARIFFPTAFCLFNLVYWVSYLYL
T1 sequence (P28472 whole entry): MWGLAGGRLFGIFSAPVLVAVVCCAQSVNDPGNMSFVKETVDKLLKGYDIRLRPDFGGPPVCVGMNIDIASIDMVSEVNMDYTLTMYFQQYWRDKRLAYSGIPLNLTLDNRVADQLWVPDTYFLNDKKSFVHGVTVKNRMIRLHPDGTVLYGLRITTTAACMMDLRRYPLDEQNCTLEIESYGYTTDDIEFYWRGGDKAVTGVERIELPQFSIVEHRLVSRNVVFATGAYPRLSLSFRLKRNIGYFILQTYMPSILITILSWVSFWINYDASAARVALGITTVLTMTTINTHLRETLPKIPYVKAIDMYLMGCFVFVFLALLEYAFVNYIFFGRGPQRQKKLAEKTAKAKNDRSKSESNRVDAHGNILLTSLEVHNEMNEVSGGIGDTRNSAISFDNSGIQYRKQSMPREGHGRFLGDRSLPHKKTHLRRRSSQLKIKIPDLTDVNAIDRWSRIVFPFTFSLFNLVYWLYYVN
T1 sequence (P31644 whole entry): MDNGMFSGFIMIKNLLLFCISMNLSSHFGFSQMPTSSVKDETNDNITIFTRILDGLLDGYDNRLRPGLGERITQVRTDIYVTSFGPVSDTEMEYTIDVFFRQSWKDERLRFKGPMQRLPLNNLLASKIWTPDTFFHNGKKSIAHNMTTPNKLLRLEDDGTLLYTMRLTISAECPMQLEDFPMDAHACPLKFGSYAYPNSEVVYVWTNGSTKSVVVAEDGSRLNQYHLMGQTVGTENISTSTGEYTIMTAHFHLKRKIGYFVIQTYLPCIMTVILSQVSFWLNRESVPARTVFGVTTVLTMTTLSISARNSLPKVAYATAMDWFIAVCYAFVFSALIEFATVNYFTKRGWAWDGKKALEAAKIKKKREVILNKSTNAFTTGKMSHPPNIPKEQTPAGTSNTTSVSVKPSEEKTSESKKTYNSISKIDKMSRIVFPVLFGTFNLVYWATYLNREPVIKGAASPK
The assay is described as follows: Binding affinity for Gamma-aminobutyric acid A receptor alpha-5-beta-3-gamma-2.

In assay [3] the target is T2, GABA-A receptor; alpha-1/beta-3/gamma-2 (Homo sapiens, UniProt P14867+P18507+P28472).
T2 sequence (P14867 whole entry): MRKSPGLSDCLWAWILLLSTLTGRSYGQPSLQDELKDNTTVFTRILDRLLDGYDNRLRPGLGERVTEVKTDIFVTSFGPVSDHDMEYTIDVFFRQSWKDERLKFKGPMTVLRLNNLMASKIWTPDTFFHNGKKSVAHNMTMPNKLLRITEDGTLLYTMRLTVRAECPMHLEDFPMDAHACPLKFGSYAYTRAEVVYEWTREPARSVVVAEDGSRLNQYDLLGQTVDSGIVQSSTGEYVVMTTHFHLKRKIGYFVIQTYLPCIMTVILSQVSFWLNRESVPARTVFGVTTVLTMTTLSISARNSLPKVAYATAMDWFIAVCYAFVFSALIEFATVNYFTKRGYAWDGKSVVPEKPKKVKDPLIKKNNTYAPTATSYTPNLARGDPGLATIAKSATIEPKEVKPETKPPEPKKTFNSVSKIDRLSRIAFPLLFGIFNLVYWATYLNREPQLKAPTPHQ
T2 sequence (P18507 whole entry): T1 sequence (P18507 whole entry)
T2 sequence (P28472 whole entry): T1 sequence (P28472 whole entry)
The assay is described as follows: Binding affinity against alpha-1-beta-3-gamma-2 GABAA/BzR receptor subtype.

For assay [4], the target named is GABA-A receptor; alpha-1/beta-3/gamma-2 (Homo sapiens) (UniProt P14867+P18507+P28472). The assay is described as follows: It is the ratio of Ki value for alpha-1-beta-3-gamma-2 to that of alpha-5-beta-3-gamma-2.
Assay [5] concerns the target T3, GABA-A receptor; alpha-3/beta-3/gamma-2 (Homo sapiens, UniProt P18507+P28472+P34903).
T3 sequence (P18507 whole entry): T1 sequence (P18507 whole entry)
T3 sequence (P28472 whole entry): T1 sequence (P28472 whole entry)
T3 sequence (P34903 whole entry): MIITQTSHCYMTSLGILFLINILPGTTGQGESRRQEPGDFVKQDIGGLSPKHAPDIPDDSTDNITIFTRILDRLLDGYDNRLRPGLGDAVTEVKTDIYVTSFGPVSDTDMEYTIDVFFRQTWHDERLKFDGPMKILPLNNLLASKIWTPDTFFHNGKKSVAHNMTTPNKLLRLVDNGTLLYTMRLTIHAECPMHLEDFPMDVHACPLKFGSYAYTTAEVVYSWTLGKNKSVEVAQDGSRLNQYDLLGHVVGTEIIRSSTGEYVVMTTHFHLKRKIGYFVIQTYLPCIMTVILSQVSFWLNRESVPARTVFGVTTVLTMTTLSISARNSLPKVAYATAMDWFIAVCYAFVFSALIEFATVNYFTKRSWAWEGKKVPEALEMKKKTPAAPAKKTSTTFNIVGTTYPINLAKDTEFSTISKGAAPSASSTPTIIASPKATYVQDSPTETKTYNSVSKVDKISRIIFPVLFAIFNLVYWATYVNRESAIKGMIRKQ
The assay is described as follows: Binding affinity against alpha-3-beta-3-gamma-2 GABAA/BzR receptor subtype.

Assay [6] has as its target T4, GABA-A receptor; alpha-2/beta-3/gamma-2 (Homo sapiens, UniProt P18507+P28472+P47869).
T4 sequence (P18507 whole entry): T1 sequence (P18507 whole entry)
T4 sequence (P28472 whole entry): T1 sequence (P28472 whole entry)
T4 sequence (P47869 whole entry): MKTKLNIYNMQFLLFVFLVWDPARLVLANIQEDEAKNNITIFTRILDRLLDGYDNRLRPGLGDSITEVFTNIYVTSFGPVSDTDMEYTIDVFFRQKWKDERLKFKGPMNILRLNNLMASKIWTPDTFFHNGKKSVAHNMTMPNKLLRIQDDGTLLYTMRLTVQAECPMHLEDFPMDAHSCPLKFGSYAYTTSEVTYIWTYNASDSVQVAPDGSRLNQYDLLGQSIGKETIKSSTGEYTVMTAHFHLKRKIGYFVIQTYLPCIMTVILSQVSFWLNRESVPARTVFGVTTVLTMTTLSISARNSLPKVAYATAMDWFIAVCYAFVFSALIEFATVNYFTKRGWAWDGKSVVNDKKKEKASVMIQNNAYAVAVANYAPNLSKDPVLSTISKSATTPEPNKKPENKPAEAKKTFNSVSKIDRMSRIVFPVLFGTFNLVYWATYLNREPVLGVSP
The assay is described as follows: Binding affinity tested against alpha-2-beta-3-gamma-2 GABAA/BzR receptor subtype.

Where only a bound is given, the exact number is not on record here.

Chain of GABA-A receptor; alpha-6/beta-3/gamma-2 (Q16445 whole entry, one chain of several): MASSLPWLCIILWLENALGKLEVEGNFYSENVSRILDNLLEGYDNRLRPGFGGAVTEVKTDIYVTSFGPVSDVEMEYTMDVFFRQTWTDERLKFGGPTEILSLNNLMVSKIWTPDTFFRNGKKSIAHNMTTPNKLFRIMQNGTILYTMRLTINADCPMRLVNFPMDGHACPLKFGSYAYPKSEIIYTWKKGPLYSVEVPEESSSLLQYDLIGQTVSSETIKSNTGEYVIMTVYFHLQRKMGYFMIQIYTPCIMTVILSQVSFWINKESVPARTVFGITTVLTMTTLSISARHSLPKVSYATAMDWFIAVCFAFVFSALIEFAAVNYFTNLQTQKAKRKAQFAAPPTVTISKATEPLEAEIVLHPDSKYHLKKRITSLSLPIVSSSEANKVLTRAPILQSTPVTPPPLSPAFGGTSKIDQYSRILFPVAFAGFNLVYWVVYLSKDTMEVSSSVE

For `CCCCC(=O)c1ncn2c1CN(C)C(=O)c1cc(Cl)ccc1-2`, the inhibition constant (Ki) in assay [1] turned out to be 2930 nM; in assay [2], 166 nM; in assay [3], 1580 nM; in assay [5], 2740 nM; in assay [6] it was 2860 nM. The Ratio in assay [4] amounted to 9.6.
Consider `CCOC(=O)c1ncn2c1[C@@H]1CCCN1C(=O)c1cc(OC)ccc1-2`, for which the Ki amounted to 83.2 nM in assay [1]; 0.45 nM in assay [2]; 48.5 nM in assay [3]; 27.5 nM in assay [5]; 27.4 nM in assay [6]. Moreover, the Ratio in assay [4] turned out to be 108.
Regarding `CN1Cc2c(C(=O)OC(C)(C)C)ncn2-c2ccc(C#CC[Si](C)(C)C)cc2C1=O`, the Ki in assay [1] turned out to be 301 nM; in assay [2] it was 23 nM; in assay [3], 275 nM; in assay [5] it was 337 nM; in assay [6] it was 387 nM. Moreover, the Ratio in assay [4] worked out at 12.
For `C#Cc1ccc2c(c1)C(=O)N1CCC[C@@H]1c1c(C(=O)OCC)ncn1-2`, the Ki in assay [1] worked out at 61 nM; in assay [2], 7.2 nM; in assay [3], 283 nM; in assay [5] it was 102 nM; in assay [6], 318 nM. In addition, the Ratio in assay [4] was found to be 39.
Consider `CN1Cc2c(CCl)ncn2-c2ccc(Cl)cc2C1=O`, for which the Ki is > 300 nM in assay [1]; 28.5 nM in assay [2]; > 300 nM in assay [3]; > 300 nM in assay [5]; > 300 nM in assay [6]. Further, the Ratio in assay [4] was > 10.5.
In the case of `CN1Cc2c(C(=O)OC(C)(C)C)ncn2-c2ccc(C#C[Si](C)(C)C)cc2C1=O`, the Ki came to 58.6 nM in assay [1]; 2.61 nM in assay [2]; 197 nM in assay [3]; 255 nM in assay [5]; 143 nM in assay [6]. In assay [4], the Ratio stood at 75.5.
For `CCOC(=O)c1ncn2c1[C@@H]1CCCN1C(=O)c1cc(Br)ccc1-2`, the inhibition constant Ki in assay [1] was 46 nM; in assay [2] it was 1 nM; in assay [3], 49 nM; in assay [5], 15 nM; in assay [6], 29 nM. In addition, the Ratio in assay [4] came to 49.
In the case of `CN1Cc2c(C(=O)OC(C)(C)C)ncn2-c2ccc([N+](=O)[O-])cc2C1=O`, the Ki in assay [1] was determined as 22.5 nM; in assay [2], 3.5 nM; in assay [3], 12.8 nM; in assay [5], 30.2 nM; in assay [6], 49.8 nM. For the same compound, in assay [4], the Ratio was found to be 3.7.
As to `CCOC(=O)c1ncn2c1CN(C)C(=O)c1cc(OCC)ccc1-2`, the inhibition constant Ki is 51.5 nM in assay [1]; 1.07 nM in assay [2]; 11.2 nM in assay [3]; 16.9 nM in assay [5]; 36 nM in assay [6]. Further, in assay [4], the Ratio turned out to be 12.4.
Consider `CCc1ncn2c1CN(C)C(=O)c1cc(Cl)ccc1-2`, for which the inhibition constant Ki in assay [1] came to 3650 nM; in assay [2] it was 182 nM; in assay [3], 408 nM; in assay [5], 1130 nM; in assay [6] it was 1530 nM. The Ratio in assay [4] stood at 2.2.
With `CC#Cc1ccc2c(c1)C(=O)N(C)Cc1c(C(=O)OCC)ncn1-2`, the Ki was > 100 nM in assay [1]; 1.68 nM in assay [2]; 10.1 nM in assay [3]; 16.5 nM in assay [5]; 22.2 nM in assay [6]. The Ratio in assay [4] worked out at 6.
For the compound `CCOC(=O)c1ncn2c1[C@@H]1CCN1C(=O)c1cc(Br)ccc1-2`, the Ki in assay [1] came to 31 nM; in assay [2], 0.3 nM; in assay [3] it was 17 nM; in assay [5], 6.7 nM; in assay [6] it was 13 nM. Also, the Ratio in assay [4] came to 56.
Take `CCOC(=O)c1ncn2c1[C@@H]1CCN1C(=O)c1cc(C#C[Si](C)(C)C)ccc1-2`: the inhibition constant (Ki) was 180 nM in assay [1]; 2.6 nM in assay [2]; 83 nM in assay [3]; 48 nM in assay [5]; 60 nM in assay [6]. For the same compound, the Ratio in assay [4] is 32.
`C#Cc1ccc2c(c1)C(=O)N1CC[C@H]1c1c(C(=O)OCC)ncn1-2`: the inhibitory constant (Ki) worked out at 42 nM in assay [1]; 0.37 nM in assay [2]; 21 nM in assay [3]; 10 nM in assay [5]; 12 nM in assay [6]. The Ratio in assay [4] came to 57.
Take `CCN(CC)Cc1ncn2c1CN(C)C(=O)c1cc(Cl)ccc1-2`: the Ki in assay [1] is 30200 nM; in assay [2] it was 2580 nM; in assay [3], 9480 nM; in assay [5], 15400 nM; in assay [6], 30000 nM. Moreover, the Ratio in assay [4] is 3.2.
As for `C#Cc1ccc2c(c1)C(=O)N1CC[C@H]1c1c(-c3nc(C(C)C)no3)ncn1-2`, the Ki in assay [1] worked out at 267 nM; in assay [2] it was 8.5 nM; in assay [3] it was 156 nM; in assay [5] it was 122 nM; in assay [6] it was 88 nM. In assay [4], the Ratio stood at 18.
Take `CCOCc1ncn2c1CN(C)C(=O)c1cc(Cl)ccc1-2`: the Ki in assay [1] was > 300 nM; in assay [2] it was 82.7 nM; in assay [3] it was > 300 nM; in assay [5], > 300 nM; in assay [6] it was > 300 nM. Moreover, in assay [4], the Ratio is > 3.6.
